Measurements published in ChEMBL document CHEMBL1811898, “Discovery and structure-activity relationships of modified salicylanilides as cell permeable inhibitors of poly(ADP-ribose) glycohydrolase (PARG)” (J Med Chem, 2011).
Activity calls are given as the source filed them. The rule behind the calls is not given here.

How the values were obtained:
[1] = target: Poly [ADP-ribose] polymerase 1 (Homo sapiens, UniProt P09874); assay: Inhibition of PARP-1 using [32P]-NAD+ after 15 mins
[2] = target: T1, NAD-dependent protein deacetylase sirtuin-1 (Homo sapiens) (UniProt Q96EB6); assay: Inhibition of SIRT1
T1 sequence (whole entry): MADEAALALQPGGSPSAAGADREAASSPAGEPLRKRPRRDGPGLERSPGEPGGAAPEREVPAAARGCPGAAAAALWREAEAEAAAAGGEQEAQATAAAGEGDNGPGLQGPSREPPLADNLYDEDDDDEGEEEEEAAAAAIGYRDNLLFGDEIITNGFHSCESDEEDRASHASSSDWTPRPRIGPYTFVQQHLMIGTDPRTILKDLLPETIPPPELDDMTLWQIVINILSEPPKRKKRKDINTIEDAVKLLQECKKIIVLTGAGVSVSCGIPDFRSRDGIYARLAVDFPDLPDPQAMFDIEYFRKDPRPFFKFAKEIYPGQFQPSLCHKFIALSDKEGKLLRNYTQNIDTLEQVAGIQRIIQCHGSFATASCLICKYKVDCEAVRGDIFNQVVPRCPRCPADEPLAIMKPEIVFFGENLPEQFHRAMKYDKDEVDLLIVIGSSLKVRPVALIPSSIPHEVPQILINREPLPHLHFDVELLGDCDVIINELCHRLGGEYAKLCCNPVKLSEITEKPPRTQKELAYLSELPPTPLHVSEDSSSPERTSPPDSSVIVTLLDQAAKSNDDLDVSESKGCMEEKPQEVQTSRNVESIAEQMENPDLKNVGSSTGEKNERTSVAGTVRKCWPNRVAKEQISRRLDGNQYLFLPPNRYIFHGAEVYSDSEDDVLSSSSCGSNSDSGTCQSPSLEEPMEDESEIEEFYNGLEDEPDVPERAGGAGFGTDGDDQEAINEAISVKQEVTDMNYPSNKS

[3] = Inhibition of alcohol dehydrogenase
[4] = target: PARP 1, 2 and 3 (Homo sapiens) (UniProt P09874+Q9Y6F1+Q9UGN5); assay: Inhibition of PARP in human SCC25 cells assessed as inhibition of MNNG-induced NAD(H) depletion at 1 mM preincubated for 5 mins before MNNG challenge measured after 30 mins; assay type: cell-based; settings: SCC-25
In short: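 SCC-25 cells (90% confluent, 35 mm dishes) pretreated 5 min with compound, then 5 μg/mL MNNG for 30 min; HClO4 extraction, KOH/KH2PO4 neutralization; NAD by enzymatic cycling (alcohol dehydrogenase, phenazine ethosulfate, MTT, 37°C 30 min), A570; normalized to cell protein.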

[5] = target: Poly(ADP-ribose) glycohydrolase (Homo sapiens) (UniProt Q86W56); settings: SCC-25, 1 mM
[6] = target: Poly(ADP-ribose) glycohydrolase (Homo sapiens) (UniProt Q86W56); settings: SCC-25, 1 mM; remark: listed apart in the source
[7] = target: Poly(ADP-ribose) glycohydrolase (Homo sapiens) (UniProt Q86W56); settings: SCC-25, 1 mM; remark: listed apart in the source
[8] = target: Poly(ADP-ribose) glycohydrolase (Homo sapiens) (UniProt Q86W56); assay: Inhibition of PARG using [alpha-32P]ADP-ribose polymers up to 500 uM after 5 mins by TRAP assay
[9] = target: Poly(ADP-ribose) glycohydrolase (Homo sapiens) (UniProt Q86W56); assay: Inhibition of PARG in human SCC25 cells assessed as inhibition of MNNG-induced poly(ADP-ribose) formation at 1 mM after 20 mins by chemiluminescent ELISA; assay type: cell-based; settings: SCC-25
In short: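 SCC-25 cells at 90% confluence in 35 mm dishes; 5 μg/mL MNNG used to induce PAR; lysed in buffer with 1% SDS; ADP-ribose polymers quantified by chemiluminescent ELISA (kit protocol, minor changes); PAR normalized to cell count.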

[10] = Selectivity ratio of IC50 for PARP-1 to IC50 for PARG
[11] = target: Poly(ADP-ribose) glycohydrolase (Homo sapiens) (UniProt Q86W56); assay: Inhibition of PARG using [alpha-32P]ADP-ribose polymers at 500 uM after 5 mins by TRAP assay

Sequence of Poly [ADP-ribose] polymerase 1 (P09874 whole entry): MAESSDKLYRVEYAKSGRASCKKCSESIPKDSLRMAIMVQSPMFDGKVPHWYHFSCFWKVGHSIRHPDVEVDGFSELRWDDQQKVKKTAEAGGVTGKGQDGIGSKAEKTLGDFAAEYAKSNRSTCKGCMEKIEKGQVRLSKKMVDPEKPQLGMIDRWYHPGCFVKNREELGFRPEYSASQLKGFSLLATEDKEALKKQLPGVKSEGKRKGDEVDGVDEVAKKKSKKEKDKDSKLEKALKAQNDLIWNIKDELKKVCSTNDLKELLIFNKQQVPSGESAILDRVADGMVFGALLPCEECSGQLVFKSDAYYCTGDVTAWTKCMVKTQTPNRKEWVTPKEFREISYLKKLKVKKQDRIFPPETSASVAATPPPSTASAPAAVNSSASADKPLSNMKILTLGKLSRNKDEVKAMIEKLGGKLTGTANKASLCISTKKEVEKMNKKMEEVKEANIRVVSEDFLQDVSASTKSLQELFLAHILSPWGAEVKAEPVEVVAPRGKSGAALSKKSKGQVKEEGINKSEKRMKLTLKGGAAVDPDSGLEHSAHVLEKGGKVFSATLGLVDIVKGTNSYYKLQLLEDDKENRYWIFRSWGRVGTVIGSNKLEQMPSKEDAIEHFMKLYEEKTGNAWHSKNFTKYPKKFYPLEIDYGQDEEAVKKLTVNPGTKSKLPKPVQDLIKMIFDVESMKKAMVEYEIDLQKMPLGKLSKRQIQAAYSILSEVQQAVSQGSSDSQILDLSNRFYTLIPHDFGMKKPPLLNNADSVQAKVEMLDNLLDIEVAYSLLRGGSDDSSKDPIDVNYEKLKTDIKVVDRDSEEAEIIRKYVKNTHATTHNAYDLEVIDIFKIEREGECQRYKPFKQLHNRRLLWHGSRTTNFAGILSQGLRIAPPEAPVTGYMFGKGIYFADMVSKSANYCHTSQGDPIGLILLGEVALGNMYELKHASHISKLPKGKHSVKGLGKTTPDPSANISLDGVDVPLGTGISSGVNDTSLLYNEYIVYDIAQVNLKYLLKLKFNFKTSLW
Sequence of Poly(ADP-ribose) glycohydrolase (Homo sapiens) (Q86W56 whole entry, looked up): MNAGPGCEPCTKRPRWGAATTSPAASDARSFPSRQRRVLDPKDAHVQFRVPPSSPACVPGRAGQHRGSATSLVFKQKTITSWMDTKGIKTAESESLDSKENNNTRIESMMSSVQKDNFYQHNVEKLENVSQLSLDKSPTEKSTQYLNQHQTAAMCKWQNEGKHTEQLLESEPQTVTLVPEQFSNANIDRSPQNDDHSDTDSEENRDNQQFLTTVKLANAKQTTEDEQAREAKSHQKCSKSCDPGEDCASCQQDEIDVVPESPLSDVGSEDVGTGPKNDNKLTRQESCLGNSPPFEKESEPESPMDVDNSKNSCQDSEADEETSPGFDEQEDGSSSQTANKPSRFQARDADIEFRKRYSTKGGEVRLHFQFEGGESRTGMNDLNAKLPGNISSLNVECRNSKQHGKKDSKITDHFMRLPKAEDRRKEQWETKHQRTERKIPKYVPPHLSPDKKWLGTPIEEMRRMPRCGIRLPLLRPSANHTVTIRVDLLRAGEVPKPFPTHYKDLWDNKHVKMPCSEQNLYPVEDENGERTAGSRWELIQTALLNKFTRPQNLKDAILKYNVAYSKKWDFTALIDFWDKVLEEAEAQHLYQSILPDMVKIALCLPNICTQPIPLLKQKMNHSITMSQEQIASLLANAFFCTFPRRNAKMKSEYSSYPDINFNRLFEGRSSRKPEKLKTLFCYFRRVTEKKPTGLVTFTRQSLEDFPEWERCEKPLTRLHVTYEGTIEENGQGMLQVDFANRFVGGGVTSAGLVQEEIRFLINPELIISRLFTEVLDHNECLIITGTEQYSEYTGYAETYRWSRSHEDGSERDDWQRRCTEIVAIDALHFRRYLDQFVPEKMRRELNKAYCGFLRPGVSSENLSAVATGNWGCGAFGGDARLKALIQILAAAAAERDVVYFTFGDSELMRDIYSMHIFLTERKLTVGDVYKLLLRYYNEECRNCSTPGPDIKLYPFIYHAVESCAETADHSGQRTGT

Compound	inhibition [2]	inhibition [3]	other results
O=C(Nc1ccc(Cl)cc1)c1cc(Cl)cc(Cl)c1O	inactive	inactive	inhibition [4]: Active
NC(=O)c1ccccc1 [BENZAMIDE]	–	–	IC50 [1]: 5.4 µM; inhibition [4]: Active; inhibition [9]: Active
Oc1c(Cl)cc(Cl)cc1CNc1ccc(Oc2ccc3ccccc3c2)c(Cl)c1	inactive	inactive	inhibition [8]: inactive
Nc1ncnc2c1ncn2[C@@H]1O[C@H](CO[P@](=O)(O)O[P@@](=O)(O)OC[C@H]2NC[C@H](O)[C@@H]2O)[C@@H](O)[C@H]1O [ADENOSINE DIPHOSPHATE (HYDROXYMETHYL)PYRROLIDINEDIOL]	–	–	IC50 [1]: > 1000 µM
Cc1cccc(NC(=O)c2cc(Cl)cc(Cl)c2O)c1	inactive	inactive	inhibition [11]: 10%
NC(=O)c1cc(Cl)cc(Cl)c1O	inactive	inactive	inhibition [4]: Active; inhibition [11]: < 10%
O=C(Nc1ccc(Oc2ccc3ccccc3c2)c(Cl)c1)c1cc(Cl)cc(Cl)c1	inactive	inactive	inhibition [8]: inactive; inhibition [4]: Active
Oc1c(Cl)cc(Cl)cc1/C=N/c1ccc(Oc2ccc3ccccc3c2)c(Cl)c1	inactive	inactive	inhibition [8]: inactive
O=C(Nc1ccc(Oc2ccc3ccccc3c2)c(Cl)c1)c1cccc(Cl)c1O	inactive	inactive	–
CN(C(=O)c1cc(Cl)cc(Cl)c1O)c1ccc(Oc2ccc3ccccc3c2)c(Cl)c1	inactive	inactive	–
O=C(Nc1cc(Cl)ccc1Oc1ccc2ccccc2c1Cl)c1cc(Cl)cc(Br)c1O	inactive	inactive	–
Cc1ccccc1NC(=O)c1cc(Cl)cc(Cl)c1O	inactive	inactive	inhibition [11]: 10%
O=C(Nc1ccc(Oc2ccc3ccccc3c2)c(Cl)c1)c1cc(Cl)ccc1O	inactive	inactive	–
O=C(Nc1cccc(Cl)c1)c1cc(Cl)cc(Cl)c1O	inactive	inactive	IC50 [1]: 500 µM
O=C(Nc1ccccc1)c1cc(Cl)cc(Cl)c1O	inactive	inactive	inhibition [11]: < 10%
O=C(Nc1ccc(Oc2ccc3ccccc3c2)c(C(F)(F)F)c1)c1cc(Cl)cc(Cl)c1O	inactive	inactive	–
Cc1ccc(C(C)C)c(Br)c1Oc1ccc(Cl)cc1NC(=O)c1cc(Cl)cc(Br)c1O	inactive	inactive	IC50 [1]: 78 µM
O=C(Nc1ccc(Oc2ccc3ccccc3c2)c(Cl)c1)c1ccccc1O	inactive	inactive	–
O=C(Nc1ccccc1Cl)c1cc(Cl)cc(Cl)c1O	inactive	inactive	IC50 [1]: 500 µM; inhibition [11]: 10%
O=C(O)c1ccccc1C(=O)Nc1ccc(Oc2ccc3ccccc3c2)c(Cl)c1	inactive	inactive	IC50 [1]: 66 µM

Continued, in another order:

inhibition [2]	inhibition [3]	Compound	other results
inactive	inactive	O=C(Nc1ccc(Oc2ccc3ccccc3c2)c(Cl)c1)c1cc(Cl)cc(Cl)c1O	IC50 [1]: 120 µM; inhibition [4]: 40%; inhibition [5]: Active; inhibition [6]: Active; inhibition [7]: Active
inactive	inactive	COc1c(Cl)cc(Cl)cc1C(=O)Nc1ccc(Oc2ccc3ccccc3c2)c(Cl)c1	inhibition [8]: inactive
inactive	inactive	O=C(Nc1ccc(Oc2ccccc2)c(Cl)c1)c1cc(Cl)cc(Cl)c1O	–
inactive	inactive	O=C(Nc1ccc(Oc2cc3ccccc3cc2Br)c(Cl)c1)c1cc(Cl)cc(Cl)c1O	IC50 [1]: 123 µM; Ratio IC50 [10]: 15
inactive	inactive	O=C(Nc1ccc(Oc2ccc3ccccc3c2)c(F)c1)c1cc(Cl)cc(Cl)c1O	–
inactive	inactive	Cc1ccc(Oc2ccc(NC(=O)c3cc(Cl)cc(Cl)c3O)cc2Cl)cc1	–
inactive	inactive	Cc1cc(NC(=O)c2cc(Cl)cc(Cl)c2O)ccc1Oc1ccc2ccccc2c1	–
inactive	inactive	O=C(Nc1ccc(O)c(Cl)c1)c1cc(Cl)cc(Cl)c1O	inhibition [11]: < 10%
inactive	inactive	Cc1ccc(NC(=O)c2cc(Cl)cc(Cl)c2O)cc1	inhibition [11]: 10%
inactive	inactive	O=C(Nc1ccc(Oc2ccc3ccccc3c2)cc1)c1cc(Cl)cc(Cl)c1O	–
